Reference: ChEMBL document CHEMBL3244142, “Antifungal properties of 2-bromo-3-fluorosuccinic acid esters and related compounds” (1977)
In brackets after ≈: the same amount, converted by molar mass. Where a name gives a salt, the structure may show the parent alone. Activity calls are given as the source filed them. No cut-off for these calls is given here.

Experiments:
[1] = tested on: Aspergillus niger; test: Antifungal activity against Aspergillus niger ATCC 1004 at <100 ug/ml at pH 5.6 after 5 days in presence of 10% beef serum; type: functional, organism-based
Outline: (§1)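 Agar-dilution MIC in Sabouraud dextrose agar at pH 5.6 or 7.0, with or without 10% beef serum. Plates were incubated at 28 °C for 5 days. MIC is the lowest concentration (µg/mL) giving 100% inhibition. Steps were 1 µg/mL up to 10, 2 µg/mL from 10–20, and 10 µg/mL from 20–100; 100 µg/mL was the top level, and no inhibition there is scored as >100.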

[2] = tested on: Aspergillus niger; test: Antifungal activity against Aspergillus niger ATCC 1004 at <100 ug/ml at pH 7 after 5 days in absence of 10% beef serum; type: functional, organism-based; outline: as §1
[3] = tested on: Aspergillus niger; test: Antifungal activity against Aspergillus niger ATCC 1004 at <100 ug/ml at pH 7 after 5 days in presence of 10% beef serum; type: functional, organism-based; outline: as §1
[4] = tested on: Trichophyton mentagrophytes; test: Antifungal activity against Trichophyton mentagrophytes ATCC 9129 at pH 5.6 after 5 days in absence of 10% beef serum; type: functional; details: Trichophyton mentagrophytes, ATCC 9129, 120 h; read-out: MIC; outline: as §1
[5] = tested on: Trichophyton mentagrophytes; test: Antifungal activity against Trichophyton mentagrophytes ATCC 9129 at pH 5.6 after 5 days in presence of 10% beef serum; type: functional; details: Trichophyton mentagrophytes, ATCC 9129, 120 h; read-out: MIC; outline: as §1
[6] = tested on: Trichophyton mentagrophytes; test: Antifungal activity against Trichophyton mentagrophytes ATCC 9129 at pH 7 after 5 days in absence of 10% beef serum; type: functional; details: Trichophyton mentagrophytes, ATCC 9129, 120 h; read-out: MIC; outline: as §1
[7] = tested on: Trichophyton mentagrophytes; test: Antifungal activity against Trichophyton mentagrophytes ATCC 9129 at <100 ug/ml at pH 7 after 5 days in presence of 10% beef serum; type: functional, organism-based; outline: as §1
[8] = tested on: Aspergillus niger; test: Antifungal activity against Aspergillus niger ATCC 1004 at <100 ug/ml at pH 5.6 after 5 days in absence of 10% beef serum; type: functional, organism-based; outline: as §1
[9] = tested on: Mucor mucedo; test: Antifungal activity against Mucor mucedo ATCC 7941 at pH 7 after 20 h in absence of 10% beef serum; details: ATCC 7941, 20 h
[10] = tested on: Mucor mucedo; test: Antifungal activity against Mucor mucedo ATCC 7941 at pH 5.6 after 20 h in absence of 10% beef serum; details: ATCC 7941, 20 h
[11] = tested on: Candida albicans; test: Antifungal activity against Candida albicans ATCC 10231 at pH 7 after 20 h in absence of 10% beef serum; details: ATCC 10231, 20 h
[12] = tested on: Candida albicans; test: Antifungal activity against Candida albicans ATCC 10231 at pH 5.6 after 20 h in absence of 10% beef serum; details: ATCC 10231, 20 h
[13] = tested on: Mucor mucedo; test: Antifungal activity against Mucor mucedo ATCC 7941 at <100 ug/ml at pH 7 after 20 h in presence of 10% beef serum
[14] = tested on: Mucor mucedo; test: Antifungal activity against Mucor mucedo ATCC 7941 at <100 ug/ml at pH 5.6 after 20 h in presence of 10% beef serum
[15] = tested on: Candida albicans; test: Antifungal activity against Candida albicans ATCC 10231 at <100 ug/ml at pH 7 after 20 h in presence of 10% beef serum
[16] = tested on: Candida albicans; test: Antifungal activity against Candida albicans ATCC 10231 at <100 ug/ml at pH 5.6 after 20 h in presence of 10% beef serum
[17] = tested on: Trichophyton mentagrophytes; test: Antifungal activity against Trichophyton mentagrophytes ATCC 9129 at pH 7 after 5 days in presence of 10% beef serum; type: functional; details: Trichophyton mentagrophytes, ATCC 9129, 120 h; read-out: MIC; outline: as §1
[18] = tested on: Mucor mucedo; test: Antifungal activity against Mucor mucedo ATCC 7941 at <100 ug/ml at pH 7 after 20 h in absence of 10% beef serum
[19] = tested on: Mucor mucedo; test: Antifungal activity against Mucor mucedo ATCC 7941 at <100 ug/ml at pH 5.6 after 20 h in absence of 10% beef serum
[20] = tested on: Candida albicans; test: Antifungal activity against Candida albicans ATCC 10231 at <100 ug/ml at pH 7 after 20 h in absence of 10% beef serum
[21] = tested on: Candida albicans; test: Antifungal activity against Candida albicans ATCC 10231 at <100 ug/ml at pH 5.6 after 20 h in absence of 10% beef serum
[22] = tested on: Mucor mucedo; test: Antifungal activity against Mucor mucedo ATCC 7941 at pH 5.6 after 20 h in presence of 10% beef serum; details: ATCC 7941, 20 h
[23] = tested on: Aspergillus niger; test: Antifungal activity against Aspergillus niger ATCC 1004 at pH 5.6 after 5 days in presence of 10% beef serum; type: functional; details: Aspergillus niger, ATCC 1004, 120 h; read-out: MIC; outline: as §1
[24] = tested on: Aspergillus niger; test: Antifungal activity against Aspergillus niger ATCC 1004 at pH 7 after 5 days in absence of 10% beef serum; type: functional; details: Aspergillus niger, ATCC 1004, 120 h; read-out: MIC; outline: as §1
[25] = tested on: Aspergillus niger; test: Antifungal activity against Aspergillus niger ATCC 1004 at pH 5.6 after 5 days in absence of 10% beef serum; type: functional; details: Aspergillus niger, ATCC 1004, 120 h; read-out: MIC; outline: as §1
[26] = tested on: Mucor mucedo; test: Antifungal activity against Mucor mucedo ATCC 7941 at pH 7 after 20 h in presence of 10% beef serum; details: ATCC 7941, 20 h
[27] = tested on: Candida albicans; test: Antifungal activity against Candida albicans ATCC 10231 at pH 7 after 20 h in presence of 10% beef serum; details: ATCC 10231, 20 h
[28] = tested on: Candida albicans; test: Antifungal activity against Candida albicans ATCC 10231 at pH 5.6 after 20 h in presence of 10% beef serum; details: ATCC 10231, 20 h

| MIC [4] [µg/mL] | MIC [5] [µg/mL] | MIC [6] [µg/mL] | MIC [9] [µg/mL] | MIC [11] [µg/mL] | MIC [12] [µg/mL] | MIC [17] [µg/mL] | MIC [22] [µg/mL] | SMILES | inhibition [1] | inhibition [2] | inhibition [3] | inhibition [8] | inhibition [13] | inhibition [14] | inhibition [15] | inhibition [16] | inhibition [18] | inhibition [19] | inhibition [20] | inhibition [21] | also measured |
| --- | --- | --- | --- | --- | --- | --- | --- | --- | --- | --- | --- | --- | --- | --- | --- | --- | --- | --- | --- | --- | --- |
| 6 (≈ 30 µM) | 50 | 30 (≈ 150 µM) | 70 (≈ 350 µM) | 70 (≈ 350 µM) | 70 (≈ 350 µM) | – | – | CCCOC(=O)/C=C/C(=O)OCCC | inactive | inactive | inactive | inactive | inactive | inactive | inactive | inactive | – | – | – | – | inhibition [7]: inactive; MIC [10]: 60 µg/mL (≈ 300 µM) |
| 50 | 60 | 90 | – | – | – | 100 | – | CCOC(=O)/C=C\C(=O)OCC [DIETHYL MALEATE] | inactive | inactive | inactive | inactive | inactive | inactive | inactive | inactive | inactive | inactive | inactive | inactive | – |
| 6 (≈ 37 µM) | 8 | 50 (≈ 308 µM) | 40 (≈ 247 µM) | – | – | – | 20 | COC(=O)/C=C(/F)C(=O)OC | inactive | inactive | inactive | inactive | inactive | – | inactive | inactive | – | – | inactive | inactive | inhibition [7]: inactive; MIC [10]: 14 µg/mL (≈ 86.4 µM) |
| 14 (≈ 69.9 µM) | 40 | 50 (≈ 250 µM) | – | – | – | 60 | – | CCCOC(=O)/C=C\C(=O)OCCC | inactive | inactive | inactive | inactive | inactive | inactive | inactive | inactive | inactive | inactive | inactive | inactive | – |
| < 1 | 12 | 2 (≈ 6.69 µM) | 5 (≈ 16.7 µM) | 4 (≈ 13.4 µM) | 3 (≈ 10 µM) | 16 | 18 | CCCOC(=O)[C@H](F)[C@@H](Br)C(=O)OCCC (relative stereo) | – | – | inactive | – | – | – | – | – | – | – | – | – | MIC [23]: 40 µg/mL; MIC [24]: 40 µg/mL (≈ 134 µM); MIC [25]: 30 µg/mL (≈ 100 µM); MIC [26]: 20 µg/mL; MIC [27]: 16 µg/mL; MIC [28]: 16 µg/mL |
| 3 (≈ 9.17 µM) | 20 | 4 (≈ 12.2 µM) | 20 (≈ 61.1 µM) | 40 (≈ 122 µM) | 9 (≈ 27.5 µM) | 30 | 30 | CCCCOC(=O)[C@@H](F)[C@@H](Br)C(=O)OCCCC (relative stereo) | inactive | inactive | inactive | inactive | – | – | – | – | – | – | – | – | MIC [26]: 50 µg/mL; MIC [27]: 50 µg/mL; MIC [28]: 20 µg/mL |
| < 1 | 30 | 30 (≈ 91.7 µM) | 14 (≈ 42.8 µM) | 30 (≈ 91.7 µM) | 20 (≈ 61.1 µM) | 50 | 80 | CCCCOC(=O)[C@H](F)[C@@H](Br)C(=O)OCCCC (relative stereo) | inactive | inactive | inactive | inactive | inactive | – | – | – | – | – | – | – | MIC [27]: 90 µg/mL; MIC [28]: 80 µg/mL |
| 8 (≈ 35 µM) | 30 | 30 (≈ 131 µM) | – | – | – | 50 | – | CCCCOC(=O)/C=C\C(=O)OCCCC | inactive | inactive | inactive | inactive | inactive | inactive | inactive | inactive | inactive | inactive | inactive | inactive | – |
| 40 | 50 | 30 | – | – | – | 60 | – | COC(=O)/C=C\C(=O)OC [DIMETHYL MALEATE] | inactive | inactive | inactive | inactive | inactive | inactive | inactive | inactive | inactive | inactive | inactive | inactive | – |
| 10 (≈ 39 µM) | 50 | 30 (≈ 117 µM) | – | – | – | 60 | – | CCCCCOC(=O)/C=C\C(=O)OCCCCC | inactive | inactive | inactive | inactive | inactive | inactive | inactive | inactive | inactive | inactive | inactive | inactive | – |
| 16 (≈ 62.2 µM) | 18 | 16 (≈ 62.2 µM) | 40 (≈ 156 µM) | 90 (≈ 350 µM) | 90 (≈ 350 µM) | 40 | 50 | COC(=O)CC(F)C(Br)C(=O)OC (stereo not drawn) | inactive | inactive | inactive | inactive | – | – | – | – | – | – | – | – | MIC [26]: 60 µg/mL; MIC [27]: 90 µg/mL; MIC [28]: 90 µg/mL |
| 7 (≈ 30.7 µM) | 60 | 30 (≈ 131 µM) | – | – | – | – | – | CCCCOC(=O)/C=C/C(=O)OCCCC | inactive | inactive | inactive | inactive | inactive | inactive | inactive | inactive | inactive | inactive | inactive | inactive | inhibition [7]: inactive |

| SMILES | MIC [4] [µg/mL] | MIC [5] [µg/mL] | MIC [6] [µg/mL] | MIC [9] [µg/mL] | MIC [11] [µg/mL] | MIC [12] [µg/mL] | MIC [17] [µg/mL] | MIC [22] [µg/mL] | inhibition [1] | inhibition [2] | inhibition [3] | inhibition [8] | inhibition [13] | inhibition [14] | inhibition [15] | inhibition [16] | inhibition [18] | inhibition [19] | inhibition [20] | inhibition [21] | also measured |
| --- | --- | --- | --- | --- | --- | --- | --- | --- | --- | --- | --- | --- | --- | --- | --- | --- | --- | --- | --- | --- | --- |
| COC(=O)C(Br)CF (stereo not drawn) | 50 (≈ 270 µM) | 100 | 100 (≈ 541 µM) | 9 (≈ 48.7 µM) | – | – | – | 18 | inactive | inactive | inactive | inactive | – | – | inactive | inactive | – | – | inactive | inactive | inhibition [7]: inactive; MIC [26]: 30 µg/mL |
